Rows were chosen to be rich in hits. Some 3% of all compounds tested hit in one or more screens of this group.
UBC13 inh = blocks human UBC13 polyubiquitin chain formation; P61088; TR-FRET; inhibition, % at 20 µM; hit rate 0.47% among 330,000; AID 485273; in the data active = inhibition above about 45%, passing the limit was not always enough
UCH37 inh = inhibitors of human deubiquitinating enzyme UCH37 | purified proteasome/UCH37, Ub-AMC cleavage fluorescence | inhibition, % (test concentration not listed) | hit rate 0.33% among 330,000 | AID 588478;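 active = mean inhibition over replicate wells above about 20%, limit read from the data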;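 note: 0% = compound-free wells with enzyme and 100% = wells lacking proteasome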
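Material: human UCH37 enzyme supplied as purified proteasome complex. Measure: % inhibition of Ub-AMC cleavage fluorescence. Medium: pH 7.4 Tris-HCl (50 mM) with ovalbumin, ATP-MgCl2, DTT. Times: 30 min preincubation with enzyme, 25 min cleavage at room temperature. Detection: AMC fluorescence intensity at 355/460 nm.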
MEKK2wt PB1 HTS = raises or lowers MEK5 binding to wildtype human MEKK2 PB1 domain; AID 1531; hit rate 1.1% among 290,000; Q9Y2U5; bead flow cytometry, Alexa488-MEK5 binding to MEKK2 WT; actives lie on both sides; binding response (% of control), % at 10 µM; in the data active = binding response below about 67% or above about 130%
Apaf-1 inh = blocks human Apaf-1 apoptosome activity | reconstituted apoptosome caspase-3 activity, DEVD-Rh110 fluorescence | inhibition, % at 20 µM | AID 489030 | O14727 | hit rate 0.71% among 330,000; active = inhibition of at least 40% at 20 µM;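 note: plate controls were DMSO wells for no effect and DEVD-CHO caspase inhibitor wells for full effect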
Target sequence (O14727 whole entry, looked up): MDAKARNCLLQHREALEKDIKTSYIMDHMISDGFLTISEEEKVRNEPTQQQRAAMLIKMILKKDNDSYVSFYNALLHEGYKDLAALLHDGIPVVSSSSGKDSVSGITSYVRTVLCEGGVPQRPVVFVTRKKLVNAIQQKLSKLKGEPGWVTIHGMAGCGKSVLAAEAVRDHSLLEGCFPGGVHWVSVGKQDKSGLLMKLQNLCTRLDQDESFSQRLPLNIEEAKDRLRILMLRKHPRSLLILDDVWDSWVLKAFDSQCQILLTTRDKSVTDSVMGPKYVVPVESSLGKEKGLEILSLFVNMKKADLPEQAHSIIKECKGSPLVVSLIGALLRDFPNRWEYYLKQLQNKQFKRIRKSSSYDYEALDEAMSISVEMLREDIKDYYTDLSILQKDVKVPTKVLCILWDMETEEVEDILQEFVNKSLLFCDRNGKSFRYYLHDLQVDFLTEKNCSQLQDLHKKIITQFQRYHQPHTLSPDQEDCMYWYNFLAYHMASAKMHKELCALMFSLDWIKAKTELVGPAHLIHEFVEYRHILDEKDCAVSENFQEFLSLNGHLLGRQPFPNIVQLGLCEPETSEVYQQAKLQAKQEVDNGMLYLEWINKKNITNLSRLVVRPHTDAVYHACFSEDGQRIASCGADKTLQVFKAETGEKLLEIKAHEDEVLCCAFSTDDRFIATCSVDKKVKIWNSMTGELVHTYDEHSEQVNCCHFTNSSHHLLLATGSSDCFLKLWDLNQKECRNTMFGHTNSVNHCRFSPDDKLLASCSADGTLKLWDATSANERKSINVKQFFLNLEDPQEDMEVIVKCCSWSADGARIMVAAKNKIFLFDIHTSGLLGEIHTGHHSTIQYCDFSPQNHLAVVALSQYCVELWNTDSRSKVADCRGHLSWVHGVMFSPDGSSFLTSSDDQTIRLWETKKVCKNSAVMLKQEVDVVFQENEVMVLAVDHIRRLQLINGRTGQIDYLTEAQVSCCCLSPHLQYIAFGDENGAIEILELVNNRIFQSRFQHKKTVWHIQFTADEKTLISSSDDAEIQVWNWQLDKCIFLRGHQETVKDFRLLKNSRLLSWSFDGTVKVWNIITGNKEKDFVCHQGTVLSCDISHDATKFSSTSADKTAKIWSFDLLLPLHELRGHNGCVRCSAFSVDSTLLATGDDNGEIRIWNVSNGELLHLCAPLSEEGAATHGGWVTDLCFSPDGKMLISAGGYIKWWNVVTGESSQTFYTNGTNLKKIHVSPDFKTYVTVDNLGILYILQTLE
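Medium: Hepes buffer, pH 7.5 / System: biochemical Apaf-1 apoptosome reconstitution / Measured by: Rh110 fluorescence, excitation 480 nm, emission 540 nm / Times: compound with Apaf-1, dATP, procaspase-3 30 min, then 50 min reaction, room temperature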
MEKK2mut PB1 HTS = signal of MEK5 binding to mutant human MEKK2 PB1 domain. bead flow cytometry, Alexa488-MEK5 binding to MEKK2 mutant. percent response, % at 10 µM. hit rate 0.35% among 290,000; in the data active = percent response above about 24%, passing the limit was not always enough
MEKK3 PB1 HTS = MEKK3-MEK5 PB1 interaction, increase or decrease; Q99759; bead-based flow cytometry, Alexa488-MEK5 binding to MEKK3; actives lie on both sides; 0 = blocked by unlabeled MEK5, 100 = vehicle; binding response (% of control), % at 10 µM; hit rate 1.4% among 290,000;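 active = binding response more than 3 SD above or below the average of its plate-row segment, actives on both sides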;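 note: Alexa488 bead fluorescence after subtracting the streptavidin-only scavenger bead signal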
MEKK2wt confirm = raises or lowers MEK5 binding to wildtype human MEKK2, retest; shares compounds with MEKK3 PB1 HTS; bead flow cytometry, Alexa488-MEK5 binding to MEKK2 WT; actives lie on both sides; binding response (% of control), % at 10 µM; hit rate 2.4% among 5,900; in the data active = binding response below about 16% or above about 210%; inactive = in between
MEKK2mut-MEK5 = signal of MEK5 binding to mutant human MEKK2, retest; shares compounds with MEKK3 PB1 HTS; bead flow cytometry, Alexa488-MEK5 binding to MEKK2 mutant; percent response, % at 10 µM; hit rate 2% among 5,900; AID 1893; in the data active = percent response mostly above about 71%, no sharp cut-off; inactive = mostly below about 38%;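 note: higher means compound restores mutant binding toward wildtype level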
MEKK3 confirm = MEKK3-MEK5 PB1 inhibition, single concentration confirmation; binding response (% of control), % at 10 µM; bead flow cytometry, Alexa488-MEK5 binding to MEKK3; stronger effect = lower value; shares compounds with MEKK3 PB1 HTS; hit rate 1.8% among 5,900;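 active = binding response below 72% of control, or above a set upper limit, though filed actives all read lower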;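 note: 100% = DMSO only wells and 0% = binding blocked by excess unlabeled MEK5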
The depositor's hits bear a star; [ ] = remark or other dose.

How did COc1cc(CCC(=O)OCC(=O)Nc2nc(C)c(Cl)cc2Cl)cc(OC)c1OC do in these assays?
UBC13 inh: 0; UCH37 inh: 0; MEKK2wt PB1 HTS: 12*[inhibitor]; Apaf-1 inh: -22; MEKK2mut PB1 HTS: -32; MEKK3 PB1 HTS: 102; MEKK2wt confirm: 95; MEKK2mut-MEK5: -10; MEKK3 confirm: 97

Results for CN(C)S(=O)(=O)N1CCC(Oc2cccc(C(=O)NC3CCCCC3)c2)CC1 ?
UBC13 inh: -1; UCH37 inh: 4; MEKK2wt PB1 HTS: 108; Apaf-1 inh: -1; MEKK2mut PB1 HTS: 4; MEKK3 PB1 HTS: 106

Results for COc1ccc([C@@H]2CC(=O)c3c(O)cc(O)cc3O2)cc1O ?
UBC13 inh: -4; UCH37 inh: 4; Apaf-1 inh: -15

What do the screens show for `Cc1ccc(C2(C)NC(=O)N(CC(=O)Nc3c(C)n(C)n(-c4ccccc4)c3=O)C2=O)cc1` (stereo not given)?
UBC13 inh: 3; UCH37 inh: 2; MEKK2wt PB1 HTS: 131; Apaf-1 inh: 0; MEKK2mut PB1 HTS: 20; MEKK3 PB1 HTS: 106

How did Cc1nc2cc(-c3ccc(Cl)cc3)nn2c(NCCN(C)C)c1C do in these assays?
UBC13 inh: 18; UCH37 inh: -20; MEKK2wt PB1 HTS: 148*; Apaf-1 inh: 8; MEKK2mut PB1 HTS: 29; MEKK3 PB1 HTS: 113; MEKK2wt confirm: 132; MEKK2mut-MEK5: 18; MEKK3 confirm: 110

How did Cn1c(=O)n(C)c2cc(S(=O)(=O)NCc3ccccc3)ccc21 do in these assays?
UBC13 inh: 6; UCH37 inh: 1; MEKK2wt PB1 HTS: 103; Apaf-1 inh: -7; MEKK2mut PB1 HTS: 5; MEKK3 PB1 HTS: 103

Results for CC1CN(C(=O)c2cc3ccccc3oc2=O)CC(C)O1 (stereo not given) ?
UBC13 inh: -2; UCH37 inh: 2; MEKK2wt PB1 HTS: 96; Apaf-1 inh: -11; MEKK2mut PB1 HTS: -8; MEKK3 PB1 HTS: 82*[inhibitor]; MEKK2wt confirm: 101; MEKK2mut-MEK5: -2; MEKK3 confirm: 99

Results for CCOc1cc(C2NN=C(c3ccccc3)S2)ccc1OCc1ccc(F)cc1 (stereo not given) ?
UBC13 inh: 4; UCH37 inh: -65; MEKK2wt PB1 HTS: 0.0*[inhibitor]; Apaf-1 inh: 12; MEKK2mut PB1 HTS: -16; MEKK3 PB1 HTS: 0.0*[inhibitor]; MEKK2wt confirm: 97; MEKK2mut-MEK5: -7; MEKK3 confirm: 95

How did CCOC(=O)C(=NCCOC)NNc1cc(Cl)ccc1Cl do in these assays?
UBC13 inh: 11; UCH37 inh: 0; MEKK2wt PB1 HTS: 108; Apaf-1 inh: 13; MEKK2mut PB1 HTS: 0; MEKK3 PB1 HTS: 140*; MEKK2wt confirm: 104; MEKK2mut-MEK5: -1; MEKK3 confirm: 101

Results for Cc1cc(C)c(NC(=O)CNC(=O)c2ccc(-n3cncn3)c([N+](=O)[O-])c2)c(C)c1 ?
UBC13 inh: -7; UCH37 inh: 1; Apaf-1 inh: 4

How did CCOc1cc(NC(=S)NCc2ccco2)c(OCC)cc1NC(=O)C1CC1 do in these assays?
UBC13 inh: 9; UCH37 inh: 4; MEKK2wt PB1 HTS: 103; Apaf-1 inh: -9; MEKK2mut PB1 HTS: 1; MEKK3 PB1 HTS: 102

What do the screens show for `CCOc1ccc(NC(=S)NCCCN2CCN(c3ccc(OC)cc3)CC2)cc1`?
UBC13 inh: -2; UCH37 inh: 1; MEKK2wt PB1 HTS: 140*; Apaf-1 inh: 0; MEKK2mut PB1 HTS: 8; MEKK3 PB1 HTS: 115; MEKK2wt confirm: 138; MEKK2mut-MEK5: 29; MEKK3 confirm: 102

How did O=C(/C=C\c1ccccc1OC(=O)c1ccccc1F)c1cc2ccccc2o1 do in these assays?
UBC13 inh: 7; UCH37 inh: 0; MEKK2wt PB1 HTS: 103; Apaf-1 inh: 3; MEKK2mut PB1 HTS: 0; MEKK3 PB1 HTS: 135*; MEKK2wt confirm: 105; MEKK2mut-MEK5: 0; MEKK3 confirm: 109
